In PMC10530161 (Bioorganic & medicinal chemistry, 2023):
Entries after “also recorded” stand apart in the source; their conditions may differ.

Tests used:
[1] = Mouse liver microsomal intrinsic clearance; format: in vitro ADME; conditions: for CLint scaled: mouse, liver microsomes, Intrinsinc Clearance mCLINT
In short: (§1)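 Intrinsic clearance was measured in human or mouse liver microsomes, depending on the line. Predicted hepatic clearance was then calculated from each species' intrinsic clearance using the well-stirred organ clearance model, with binding terms excluded. The work was done externally as in vitro DMPK studies.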

[2] = test system: SW620 colorectal cancer cells which overexpress claudin-1; test: Cell survival assay in SW620 cells, single concentration 25 μM; format: cell-based; conditions: for inhibition at 25 µM: Homo sapiens, SW-620, read-out: % inhibition at 25 uM; for activity in SW620 cell survival assay: SW620 cells, initial SAR survey at 25 μM
colorectal cancer = conditions: in vivo mouse model; cited from earlier work
[3] = Human liver microsomal intrinsic clearance; format: in vitro ADME; conditions: for CLint scaled: human, liver microsomes, Intrinsinc Clearance hCLINT
In short: as §1

SW620 cells = test: Dose response assay in SW620 cells; format: cell-based; conditions: starting at 12.5 μM
CYP2C19 = CYP2C19 (Homo sapiens, UniProt P33261); test: CYP inhibition, CYP2C19; format: in vitro ADME
CYP2C19, sequence (P33261 whole entry): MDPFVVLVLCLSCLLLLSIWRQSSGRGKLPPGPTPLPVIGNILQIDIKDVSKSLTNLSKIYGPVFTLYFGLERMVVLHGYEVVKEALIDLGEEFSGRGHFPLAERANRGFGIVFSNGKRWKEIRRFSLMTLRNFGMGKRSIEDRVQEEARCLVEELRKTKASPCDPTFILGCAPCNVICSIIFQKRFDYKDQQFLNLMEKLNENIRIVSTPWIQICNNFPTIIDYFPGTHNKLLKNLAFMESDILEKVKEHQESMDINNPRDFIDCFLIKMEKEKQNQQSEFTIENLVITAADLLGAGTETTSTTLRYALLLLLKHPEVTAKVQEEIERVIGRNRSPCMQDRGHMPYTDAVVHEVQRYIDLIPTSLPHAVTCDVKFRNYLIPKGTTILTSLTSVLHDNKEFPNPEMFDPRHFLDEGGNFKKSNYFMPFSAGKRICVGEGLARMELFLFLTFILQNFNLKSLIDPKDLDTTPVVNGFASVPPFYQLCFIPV

IEC-6 cells = test: General cytotoxicity, dose response in normal IEC-6 cells; format: cell-based; conditions: control for general cytotoxicity
CYP2D6 = CYP2D6 (Homo sapiens, UniProt P10635); test: CYP inhibition, CYP2D6; format: in vitro ADME
CYP2D6, sequence (P10635 whole entry): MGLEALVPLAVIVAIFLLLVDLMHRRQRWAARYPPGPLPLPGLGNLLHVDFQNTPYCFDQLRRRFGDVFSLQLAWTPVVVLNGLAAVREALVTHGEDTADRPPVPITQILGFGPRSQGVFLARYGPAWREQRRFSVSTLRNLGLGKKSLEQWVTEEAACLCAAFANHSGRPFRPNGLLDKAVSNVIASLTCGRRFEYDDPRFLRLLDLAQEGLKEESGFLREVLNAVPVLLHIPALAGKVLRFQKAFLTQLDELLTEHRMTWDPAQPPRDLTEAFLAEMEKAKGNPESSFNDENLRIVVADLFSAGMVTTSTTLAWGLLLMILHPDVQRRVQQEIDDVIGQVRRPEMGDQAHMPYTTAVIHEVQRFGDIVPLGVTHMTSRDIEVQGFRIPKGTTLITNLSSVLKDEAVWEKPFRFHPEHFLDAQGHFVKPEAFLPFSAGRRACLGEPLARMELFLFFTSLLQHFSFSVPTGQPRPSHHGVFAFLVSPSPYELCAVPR

CYP3A4 = CYP3A4 (Homo sapiens, UniProt P08684); test: CYP inhibition, CYP3A4; format: in vitro ADME
CYP3A4, sequence (P08684 whole entry): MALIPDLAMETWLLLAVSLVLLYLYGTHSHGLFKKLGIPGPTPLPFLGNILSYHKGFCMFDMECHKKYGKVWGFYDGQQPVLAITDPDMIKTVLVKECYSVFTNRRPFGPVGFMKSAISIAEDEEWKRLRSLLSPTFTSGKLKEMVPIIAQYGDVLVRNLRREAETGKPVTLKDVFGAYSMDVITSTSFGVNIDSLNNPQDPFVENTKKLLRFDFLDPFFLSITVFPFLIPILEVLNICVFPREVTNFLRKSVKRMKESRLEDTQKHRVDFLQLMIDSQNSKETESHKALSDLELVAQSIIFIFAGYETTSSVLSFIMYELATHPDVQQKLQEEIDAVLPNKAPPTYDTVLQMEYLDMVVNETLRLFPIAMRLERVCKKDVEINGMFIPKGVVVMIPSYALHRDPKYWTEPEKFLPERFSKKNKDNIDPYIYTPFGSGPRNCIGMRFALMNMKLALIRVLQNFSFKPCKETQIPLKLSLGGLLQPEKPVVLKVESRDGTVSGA

Row | SMILES | CLint scaled [1] [mL/min/kg] | inhibition at 25 µM [2] [%] | CLint scaled [3] [mL/min/kg] | other results
1 | O=C(NC(=S)Nc1ccc(-c2nc3ccccc3o2)cc1)c1ccc2ccccc2c1 [compound 28] | 53.4 | 76.4 | 32.4 | stability in mouse liver microsomes [1]: moderate stability; activity in SW620 cell survival assay [2]: active; activity in in vivo model of colorectal cancer (colorectal cancer): active; also recorded: antitumor and chemosensitizer activities; stability in human liver microsomes [3]: moderate stability; % cell survival (SW620 cells): < 50%
2 | O=C(NC(=S)Nc1ccc(-c2nc3ccccc3o2)cc1)c1ccc2cccnc2c1 [compound 36] |  | 0 |  | 
3 | COc1cc2ccccc2cc1C(=O)NC(=S)Nc1ccc(-c2nc3ccccc3o2)cc1 [compound 11] | < 20 |  | < 20 | stability in mouse liver microsomes [1]: stable; activity in SW620 cell survival assay [2]: not active; stability in human liver microsomes [3]: stable
4 | CCOc1cc2ccccc2cc1C(=O)NC(=S)Nc1ccc(-c2nc3ccccc3o2)cc1 [compound 30] |  | 0 |  | 
5 | CC(C)Oc1cc2ccccc2cc1C(=O)NC(=S)Nc1ccc(-c2nc3ccccc3o2)cc1 [compound 32] |  | 17.2 |  | 
6 | COc1cc2ccccc2cc1C(=O)NC(=S)Nc1ccc(-c2ncon2)cc1 [compound 19] | 46.2 | 18.4 | < 20 | stability in mouse liver microsomes [1]: moderate stability; activity in SW620 cell survival assay [2]: inactive; stability in human liver microsomes [3]: regained the stability
7 | COc1cc2ccccc2cc1C(=O)NC(=S)Nc1ccc(-c2nc3ccccc3[nH]2)cc1 [compound 10] | 42.7 |  | 27.8 | stability in mouse liver microsomes [1]: moderate stability; stability in human liver microsomes [3]: moderate stability
8 | O=C1c2ccccc2CCN1C(=S)Nc1ccc(-c2ncco2)cc1 [compound 39] |  | 0.9 |  | 
9 | COc1cc2ccccc2cc1C(=O)NC(=S)Nc1ccc(-c2nc3ccccc3s2)cc1 [compound 13] |  |  |  | activity in SW620 cell survival assay [2]: not active
10 | COc1cc2ccccc2cc1C(=O)NC(=O)Nc1ccc(-c2nc3ccccc3s2)cc1 [compound 25] |  | 0 |  | 
11 | COc1cc2ccccc2cc1C(=O)Nc1ncc(C(F)(F)F)s1 [compound 22] |  | 17.6 |  | 
12 | COc1cc2ccccc2cc1C(=O)NC(=O)Nc1ccc(-c2cscn2)cc1 [compound 27] | 43.5 | 42.6 | 92.8 | 
13 | COc1cc2c(OC)cccc2cc1C(=O)NC(=S)Nc1ccc(-c2nc3ccccc3[nH]2)cc1 [compound 33] |  | 37.6 |  | 
14 | COc1cc2ccccc2cc1C(=O)NC(=S)Nc1ccc(-c2nc3ccccc3s2)cn1 [compound 14] |  |  |  | activity in SW620 cell survival assay [2]: not active
15 | COc1cc2ccccc2cc1C(=O)NC(=S)Nc1ccc(-c2nccs2)cc1 [compound 16] | 37.7 |  | 202 | stability in mouse liver microsomes [1]: moderately stable; stability in human liver microsomes [3]: instability
16 | O=C(NC(=S)Nc1ccc(-c2ncco2)cc1)c1ccc2cccnc2c1 [compound 37] |  | 1.4 |  | 
17 | COc1cc2ccccc2cc1C(=O)NC(=O)Nc1ccc(-c2nnco2)cc1 [compound 26] |  | 23.8 |  | 
18 | COc1cc2ccccc2cc1C(=O)Nc1ccc(-c2nc3ccccc3s2)cc1 [compound 20] |  | 42.3 |  | 
19 | O=C(NC(=S)Nc1ccc(-c2nc3ccccc3[nH]2)cc1)c1ccc2cccnc2c1 [compound 35] |  | 0 |  | 
20 | COc1cc2ccccc2cc1C(=O)NC(=S)Nc1ccc(-c2nc3ccccc3o2)cn1 [compound 12] |  |  |  | activity in SW620 cell survival assay [2]: not active
21 | COc1cc2ccccc2cc1C(=O)NC(=S)Nc1ccc(-c2ncc[nH]2)cc1 [compound 15] | 57.8 |  | 125 | stability in mouse liver microsomes [1]: moderately stable; inhibition at 10 µM (CYP2C19): < 50%; concentration at which cytotoxicity was shown (IEC-6 cells): 12.5 µM; inhibition at 10 µM (CYP2D6): < 50%; stability in human liver microsomes [3]: instability; inhibition at 10 µM (CYP3A4): < 50%
22 | COc1cc2ccccc2cc1C(=O)NC(=S)Nc1ccc(-c2nnco2)cc1 [compound 18] | 38.2 |  | < 20 | stability in mouse liver microsomes [1]: moderate stability; inhibition at 10 µM (CYP2C19): < 50%; inhibition at 10 µM (CYP2D6): < 50%; stability in human liver microsomes [3]: regained the stability; inhibition at 10 µM (CYP3A4): < 50%
23 | COc1cc2ccccc2cc1C(=O)NC(=O)Nc1ccc(-c2nc3ccccc3o2)cc1 [compound 24] |  | 0 |  | 
24 | O=C(NC(=O)c1ccc2ccccc2c1)Nc1ccc(-c2nc3ccccc3[nH]2)cc1 [compound 29] | 365 | 12.7 | 86.3 | 
25 | COc1cc2ccccc2cc1C(=O)NC(=O)Nc1ccc(-c2nc3ccccc3[nH]2)cc1 [compound 23] | 236 | 90.8 | 67.8 | 
26 | CCOc1cc2ccccc2cc1C(=O)NC(=S)Nc1ccc(-c2nc3ccccc3s2)cc1 [compound 31] |  | 13 |  | 
27 | COc1cc2c(OC)cccc2cc1C(=O)NC(=S)Nc1ccc(-c2nc3ccccc3s2)cc1 [compound 34] |  | 15.8 |  | 
28 | COc1ccccc1NC(=O)Nc1ccc(-c2nc3ccccc3[nH]2)cc1 [compound 40] |  | 23.8 |  | 
29 | O=C1c2ccccc2CCN1C(=S)Nc1ccc(-c2nc3ccccc3o2)cc1 [compound 38] | 139 |  | < 20 | 
30 | COc1cc2ccccc2cc1C(=O)NC(=S)Nc1ccc(-c2cscn2)cc1 [compound 21] |  | 29 |  | 
